Reference: ChEMBL document CHEMBL3120162, “Sesquiterpenes from Neurolaena lobata and their antiproliferative and anti-inflammatory activities” (J Nat Prod, 2014)
Active and inactive are the calls of the source. The calls are words filed in the database; no cut-off is given here.

Columns and labels:
HUVEC [1] = experiment: Inhibition of LPS-induced IL-8 secretion in HUVEC expressing TERT treated for 15 mins prior to LPS challenge measured after 6 hrs by ELISA; type: functional, Homo sapiens
Outline: (§1)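 Immortalized HUVEC (hTERT) were grown in medium 199 with 20% FBS, glutamine and ECGS/heparin. Compounds were added in medium with 5% FBS (final 30 μM) 15 min before a stimulus: TNF-α 30 ng/mL or LPS 100 ng/mL final. Media were collected after 6 h and IL-8 protein was measured by ELISA with TMB substrate. Sextuplicates, BAY positive control, ANOVA.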

HUVEC [2] = experiment: Inhibition of TNF-alpha-induced IL-8 secretion in HUVEC expressing TERT treated for 15 mins prior to LPS challenge measured after 6 hrs by ELISA; type: functional, Homo sapiens; outline: as §1
MCF7 = experiment: Antiproliferative activity against human MCF7 cells assessed as inhibition of cell proliferation after 72 hrs by MTT assay; type: functional, cell-based; settings: MCF7, 72 h
Outline: (§2)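 Cells seeded at 5000/well and allowed to attach overnight, then given fresh medium with test agents (from 10 mM DMSO stocks; at most 0.3% DMSO in medium) for 72 h. 5 mg/mL MTT solution was added for 4 h, and formazan was dissolved in DMSO and read at 545 nm. Untreated cells served as negative control and cisplatin as reference. Two plates, ≥5 parallel wells each. IC50 from sigmoidal dose-response fits.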

HeLa = experiment: Antiproliferative activity against human HeLa cells assessed as inhibition of cell proliferation after 72 hrs by MTT assay; type: functional, cell-based; outline: as §2
HUVEC [3] = experiment: Inhibition of TNF-alpha-induced IL-8 secretion in HUVEC expressing TERT at 30 uM treated for 15 mins prior to LPS challenge measured after 6 hrs by ELISA; type: functional, cell-based; settings: Homo sapiens; outline: as §1
A2780 = experiment: Antiproliferative activity against human A2780 cells assessed as inhibition of cell proliferation after 72 hrs by MTT assay; type: functional, cell-based; settings: A2780, 72 h; outline: as §2
HUVEC [4] = experiment: Inhibition of LPS-induced IL-8 secretion in HUVEC expressing TERT at 30 uM treated for 15 mins prior to LPS challenge measured after 6 hrs by ELISA; type: functional, cell-based; settings: Homo sapiens; outline: as §1
A-431 = experiment: Antiproliferative activity against human A431 cells assessed as inhibition of cell proliferation after 72 hrs by MTT assay; type: functional, cell-based; settings: A-431, 72 h; outline: as §2

IC50 (MCF7) [µM] | IC50 (HeLa) [µM] | IC50 (A2780) [µM] | IC50 (A-431) [µM] | SMILES | inhibition (INH) (HUVEC [1]) [%] | inhibition (INH) (HUVEC [2]) [%] | inhibition (HUVEC [3]) | inhibition (HUVEC [4])
 |  |  |  | Cc1ccc(S(=O)(=O)/C=C/C#N)cc1 | 12.7 | 23.7 |  | 
> 10 | > 10 | 7.2 | 5.3 | C=C1C(=O)O[C@@H]2[C@@H]1[C@H](OC(=O)CC(C)C)C[C@@]1(C)[C@H](O)C[C@H](OC(C)=O)C(=C)[C@H]21 (relative stereo) |  |  | inactive | Active
7.2 | > 10 | 4.7 | 7.2 | C=C1C(=O)O[C@@H]2/C=C(\C)[C@H](O)C[C@H]3O[C@]3(C)C[C@@H](OC(=O)CC(C)C)[C@@H]12 (relative stereo) |  |  | inactive | Active
> 10 | > 10 | > 10 | > 10 | C=C1C(=O)O[C@@H]2[C@@H](O)[C@@H](C)C3=CC(=O)[C@](C)(O3)[C@H](O)[C@@H](OC(=O)CC(C)C)[C@@H]12 (relative stereo) |  |  | inactive | Active
> 10 | > 10 | 5.4 | 6.8 | C=C1C(=O)O[C@@H]2C[C@@]3(C)O[C@H](O[C@H]3CC(=O)C(C)=O)[C@@H](OC(=O)CC(C)C)[C@@H]12 (relative stereo) |  |  | inactive | Active
> 10 | > 10 | 9.8 | > 10 | C=C1C(=O)O[C@@H]2C[C@]3(C)O[C@@H](O[C@@H]3CC(=O)C(C)=O)[C@@H](OC(=O)CC(C)C)[C@@H]12 (relative stereo) |  |  | inactive | Active
